Results as given in ChEMBL document CHEMBL3421613, “Inubosins A, B, and C are acridine alkaloids isolated from a culture of Streptomyces sp. IFM 11440 with Ngn2 promoter activity” (J Nat Prod, 2015).
Activity calls are given as the source filed them. No cut-off for these calls is given here.

Columns and labels:
Mus musculus [1] = species on record: Mus musculus; assay: Induction of cell differentiation of mouse C17.2 cells assessed as appearance of differentiated cell bodies; format: functional
Mus musculus [2] = species on record: Mus musculus; assay: Induction of NeuroD2 mRNA expression in mouse C17.2 cells at 20 uM incubated for 4 days by real-time RT-PCR method; format: functional, cell-based
Outline: (§1)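 Mouse C17.2 neural stem cells were treated at 20 μM for 4 days, with baicalin (20 μM) as positive control. Total RNA was isolated and Ngn2, Ngn1, NeuroD2 and NT3 transcripts were quantified by real-time RT-PCR. mRNA levels were normalized to GAPDH; SD shown.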

C3H 10T1/2 [3] = assay: Activation of 1650 bp mouse Ngn2 promoter activity expressed in mouse C3H10T1/2 cells at 2.5 to 20 uM incubated for 24 hrs by luciferase reporter gene assay; format: cell-based
Outline: (§2)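 C3H10T1/2 mesenchymal progenitor cells stably transfected with a luciferase reporter carrying the mouse Ngn2 promoter region (1650 bp). Cells were exposed for 24 h in 0.1% DMSO, with DMSO as negative control and baicalin (100 μM) as positive control. Luciferase output was read, n = 3, SD. Cytotoxicity to the same cells was measured in parallel by fluorimetric microculture assay (esterase hydrolysis of fluorescein diacetate).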

Mus musculus [4] = species on record: Mus musculus; assay: Induction of Ngn1 mRNA expression in mouse C17.2 cells at 20 uM incubated for 4 days by real-time RT-PCR method; format: functional, cell-based; outline: as §1
Mus musculus [5] = species on record: Mus musculus; assay: Induction of NT3 mRNA expression in mouse C17.2 cells at 20 uM incubated for 4 days by real-time RT-PCR method; format: functional, cell-based; outline: as §1
Mus musculus [6] = species on record: Mus musculus; assay: Induction of Ngn2 mRNA expression in mouse C17.2 cells at 20 uM incubated for 4 days by real-time RT-PCR method; format: functional, cell-based; outline: as §1
C3H 10T1/2 [7] = assay: Activation of 1650 bp mouse Ngn2 promoter activity expressed in mouse C3H10T1/2 cells at 100 uM incubated for 24 hrs by luciferase reporter gene assay relative to untreated control; format: cell-based; outline: as §2
C3H 10T1/2 [8] = assay: Activation of 1650 bp mouse Ngn2 promoter activity expressed in mouse C3H10T1/2 cells at 20 uM incubated for 24 hrs by luciferase reporter gene assay relative to baicalin; format: cell-based; outline: as §2
C3H 10T1/2 [9] = assay: Activation of 1650 bp mouse Ngn2 promoter activity expressed in mouse C3H10T1/2 cells at 20 uM incubated for 24 hrs by luciferase reporter gene assay relative to untreated control; format: cell-based; outline: as §2

OCc1ccc2nc3c(O)cccc3cc2c1
Activity (Mus musculus [1]): Active | Activity (Mus musculus [2]): Active | Activity (C3H 10T1/2 [3]): inactive | Activity (Mus musculus [4]): Active | Activity (Mus musculus [5]): Active | Activity (Mus musculus [6]): Active

O=C(O)[C@H]1O[C@@H](Oc2cc3oc(-c4ccccc4)cc(=O)c3c(O)c2O)[C@H](O)[C@@H](O)[C@@H]1O
fold change (FC) (C3H 10T1/2 [7]): 1.5

OCc1cc(O)c2nc3c(O)cccc3cc2c1
Activity (C3H 10T1/2 [3]): inactive

OCc1cc(O)c2nc3ccccc3cc2c1
Activity (Mus musculus [1]): Active | Activity (Mus musculus [2]): Active | Activity (C3H 10T1/2 [3]): Dose-dependent effect | fold change (FC) (C3H 10T1/2 [8]): 1.9 | fold change (FC) (C3H 10T1/2 [9]): 2.8 | Activity (Mus musculus [4]): Active | Activity (Mus musculus [5]): Active | Activity (Mus musculus [6]): Active
